Screening results (PubChem BioAssay)
The list is not random: actives were taken first. Their share in the collection is about 2.4%.
STEP inh: blocks human striatal-enriched tyrosine phosphatase. recombinant STEP, OMFP fluorogenic substrate, fluorescence. inhibition, % at 20 µM. actives 0.25% (n = 360,000);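 active = inhibition at 20 µM, scaled per plate between control wells, above about 37%, limit read from the data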;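 note: 0% = DMSO with enzyme and substrate and 100% = substrate only without enzyme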
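Also added – OMFP at 25 µM · Test system – STEP tyrosine phosphatase · Technique – FITC-channel fluorescence of OMFP product · Schedule – 20 min at room temperature, dark · Evaluation – control-normalized % inhibition with plate pattern correction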
SUMO1 PPI mod: modulators of human SUMO1-mediated protein-protein interactions | P63165 | SUMO1 binding to a labelled peptide, TR-FRET, 1 h | inhibition, % at 20 µM | actives 0.33% (n = 360,000) | AID 602429; in the data active = inhibition above about 37%
Target sequence (P63165 whole entry, looked up): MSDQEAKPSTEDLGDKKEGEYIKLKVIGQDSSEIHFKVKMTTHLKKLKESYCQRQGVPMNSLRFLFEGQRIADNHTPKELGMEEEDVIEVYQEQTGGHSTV
DNMT1 block: blocks human DNA methyltransferase DNMT1 | inhibition (reported as % activation of signal), % at 10 µM | P26358 | DNMT1 molecular beacon, Hinp1I cleavage, fluorescence | actives 0.83% (n = 360,000); in the data active = inhibition above about 50%
NadD block: inhibitors of Staphylococcus aureus NadD; purified NadD enzyme, colorimetric absorbance read-out; inhibition, % at 20 µM; actives 0.78% (n = 360,000); in the data active = inhibition above about 26%
LMPTP inh: LMPTP (human) inhibition; P24666; recombinant LMPTP-A, OMFP fluorogenic substrate, fluorescence intensity; inhibition, % at 20 µM; actives 0.22% (n = 360,000); AID 651560;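 active = compounds that cut the enzyme signal by at least half of the control window in the single-dose screen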;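 note: plate controls were DMSO wells with enzyme plus substrate for no effect and substrate without enzyme for full effect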
Target sequence (P24666 whole entry, looked up): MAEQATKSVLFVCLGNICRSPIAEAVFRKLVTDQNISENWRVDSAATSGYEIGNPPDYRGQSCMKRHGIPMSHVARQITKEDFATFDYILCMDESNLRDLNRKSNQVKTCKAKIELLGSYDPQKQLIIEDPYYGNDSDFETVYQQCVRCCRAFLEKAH
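material = LMPTP-A | quantity = 0.625 nM enzyme | reagent = OMFP substrate, 400 µM final | buffer or medium = Bis-Tris pH 6.0, DTT, detergent | detection = endpoint fluorescence intensity from OMFP dephosphorylation | dosing = single 20 µM dose | read-out basis = % inhibition relative to no-enzyme and uninhibited control wells | control set = no-enzyme and uninhibited controls | timing = 50 min at room temperature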
Scp1 inh: Scp-1 (human) phosphatase inhibition; Recombinant Scp1, phosphopeptide, malachite green phosphate absorbance; inhibition, % at 20 µM; actives 0.88% (n = 340,000);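 active = inhibition above about 50% at 20 µM, limit read from the data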;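 note: plate controls were DMSO wells with enzyme for no effect and wells lacking enzyme for full effect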
Target sequence (Q9GZU7 76-261 limits assumed): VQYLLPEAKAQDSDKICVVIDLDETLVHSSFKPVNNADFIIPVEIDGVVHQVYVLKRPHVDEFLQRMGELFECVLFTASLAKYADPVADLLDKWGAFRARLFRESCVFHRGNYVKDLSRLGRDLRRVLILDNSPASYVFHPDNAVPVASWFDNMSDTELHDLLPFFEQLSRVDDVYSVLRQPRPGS
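Material: truncated SCP-1 phosphatase (76-261aa) / Buffer or medium: 50 mM Tris acetate pH 5.5, 0.005% Tween-20, 10 mM MgCl2 / Compound dosing: one concentration, 20 µM, with 1.0% DMSO / Incubation: 45 min room-temperature reaction, 5 min colour, 30 min stabiliser / Detection: colorimetric free-phosphate detection, absorbance 630 nm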
Active calls of the source: *; . = not tested or not shown.

SMILES	STEP inh	SUMO1 PPI mod	DNMT1 block	NadD block	LMPTP inh	Scp1 inh
COc1cc(S(=O)(=O)Nc2ccccc2C)ccc1NC(=O)c1ccncc1	1	7	-2	-3	0	-5
O=C(COC(=O)c1ccc(F)c(S(=O)(=O)N2CCOCC2)c1)Nc1ccc2[nH]c(=O)[nH]c2c1	-2	61*	-1	1	-2	-2
NCCOc1cnn(-c2ccccc2Cl)c(=O)c1Cl	-4	-1	3	-3	-1	-4
COc1cccc2sc(Nc3nc(-c4cc5ccccc5oc4=O)cs3)nc12	4	61*	-2	23	12	11
C=CCn1c(CC(=O)Nc2ccc(C)cc2C)nnc1SCC(=O)N1CCOCC1	-3	-4	3	-8	-1	0
Cc1coc2c1C(=O)C(=O)c1c-2ccc2c(C)cccc12	14	22	95*	34*	22	38
COc1ccc(/C=N/NC(=O)c2cccc([N+](=O)[O-])c2)cc1O	1	-20	7	4	0	-3
COc1cccc(Nc2nc3ccccc3nc2NS(=O)(=O)c2ccc(NC(C)=O)cc2)c1	-3	3	-5	10	3	7
CCOC(=O)c1sc2nc3c(SCCC(=O)O)cc(C(=O)c4cc(OC)ccc4O)cn3c(=O)c2c1C	96*	84*	104*	43*	92*	27
CC[n+]1c(/C=C2\Sc3ccccc3N2C)ccc2cccc(C)c21	14	-117	19	13	81*	4
Cc1cc(/C=C2\C(=N)N3C(SCc4ccccc4)=NSC3=NC2=O)c(C)n1Cc1ccccc1	3	-22	14	31*	2	-4
N#CCN(CC#N)C(=O)C1c2ccccc2Oc2ccccc21	0	-4	3	-7	-2	-2
CCOC(=O)c1cc(CC)sc1NC(=O)c1ccc([N+](=O)[O-])c(N2CCOCC2)c1	1	-6	2	-5	-1	-8
Cc1cc(C)c(S(=O)(=O)/N=C2/C=C(Sc3ncn[nH]3)C(=O)c3ccccc32)cc1C	7	92*	16	90*	14	4
O=c1[nH]c(CN2CCN(c3ccccc3O)CC2)nc2scc(-c3ccccc3Cl)c12	0	2	-7	12	2	-11
C=CCn1c(NS(=O)(=O)c2ccccc2)c(S(=O)(=O)c2ccc(C)cc2)c2nc3ccccc3nc21	-7	32	-3	-2	3	-8
CCOC(=O)C1(CCCc2ccccc2)CCN(C(=O)c2cc(C)nn2CC)CC1	-1	43*	-4	-1	0	-5
O=C1C(Cc2ccccc2)Nc2ncnc(N3CCc4ccccc4C3)c2N1Cc1ccccc1 (centres undefined)	11	6	-4	40*	0	1
Cc1ccc(C)c(N2C(=O)c3ccc(C(=O)Nc4ccccn4)cc3C2=O)c1	-2	-19	1	0	-2	.
COc1cc(C2C(C#N)=C(N)Oc3cc(C)oc(=O)c32)cc2c1OCO2 (centres undefined)	-1	46*	19	9	1	3
Nc1c(/C=C2/C=CC(=O)C(O)=C2)c(=O)nc2sc(CC(=O)N3CCCCC3)nn12	13	45*	81*	15	65*	72*
CC(=O)c1ccc(N2Cc3ccccc3/C2=N\C(=O)Nc2ccc(Cl)cc2)cc1	-1	-3	0	7	2	-4
CC(=O)c1ccc2c(c1)C1C=CCC1C(C(=O)O)N2 (centres undefined)	70*	60*	91*	19	12	75*
Cc1ccc2nc(-c3ccc4c(c3)NC(=O)CO4)cn2c1	-2	-2	14	-1	73*	-15
O=C(N/N=C/c1ccc(O)cc1O)c1ccc(CN2C(=O)c3cccc4cccc2c34)cc1	3	8	-6	44*	3	21
SMILES	STEP inh	SUMO1 PPI mod	DNMT1 block	NadD block	LMPTP inh	Scp1 inh
COc1cc2c(cc1OC)C(C(=O)O)C(c1cc(Br)c(O)c(OC)c1)N(C)C2=O (centres undefined)	-1	4	3	0	-1	-6
COc1ccc(N=Nc2cc(OC)c(N)cc2OC)cc1	6	-68	-9	4	6	5
O=C(COC(=O)c1ccc([N+](=O)[O-])s1)NC(c1ccccc1)c1ccccc1	-1	59*	28	-9	-1	2
C/C(=N\NC(N)=O)c1cc(Cl)cc(Cl)c1O	0	2	-1	-2	1	-17
CCOC(=O)c1ccc(Nc2sc(C(=O)c3cccc([N+](=O)[O-])c3)c(N)c2C#N)cc1	-2	53*	-11	-3	0	1
O=C(CCS(=O)(=O)c1ccc(F)cc1)Nc1nc(-c2ccncc2)cs1	57*	-1	8	-2	0	-5
CC(C)CCOc1ncnc2c1sc1nc3c(cc12)CSC(C)(C)C3	-1	44*	3	-1	0	-4
Nc1c(/C=C2/C=CC(=O)C(O)=C2)c(=O)nc2sc(CC(=O)N3CCOCC3)nn12	2	-6	19	1	2	71*
c1ccc(Cn2nnc3c(NCc4ccc5c(c4)OCO5)nc(C4CC4)nc32)cc1	0	0	37	1	-1	8
CCn1cc(C(=O)NC(C)C23CC4CC(CC(C4)C2)C3)cn1 (centres undefined)	-2	6	4	2	0	1
O=[N+]([O-])c1ccccc1S(=O)(=O)N1CCN(Cc2ccccc2)CC1	1	-4	3	-2	-1	2
CCOC(=O)c1c(NC(=O)C(=O)N/N=C/c2ccc(O)c(OC)c2)sc2c1CCCCC2	1	3	-12	32*	3	0
Cc1cccc(C(=O)O/N=C(/c2ccccc2)c2ccncc2)c1	4	40*	-1	3	1	4
c1cncc(-c2nnc3n2CCC3)c1	-1	1	0	-2	-2	-8
C/C(=N\NC(=O)COc1ccccc1)c1cccs1	0	-4	-2	0	-1	-3
CCc1ccc(C2=NN(C(C)=O)C(c3ccco3)C2)cc1 (centres undefined)	-2	0	-1	-7	0	69*
CCOCCCNC(=O)C1CCN(S(=O)(=O)CC)CC1	-1	1	0	1	0	-2
COc1ccc([C@H](C)NC[C@H](O)c2ccc(O)c(NC=O)c2)cc1	0	-1	-4	1	0	-12
COc1ccc(S(=O)(=O)NCc2csc(-c3cccnc3)n2)cc1	-2	43*	2	0	-1	-5
Cn1c(N)c(C(=O)COC(=O)c2ccc3c(c2)C(=O)N(c2ccc(Cl)cc2)C3=O)c(=O)n(C)c1=O	1	64*	37	-2	3	-3
